Reference: ChEMBL document CHEMBL1145462, “In vivo pharmacodynamic activity of the glycopeptide dalbavancin” (Antimicrob Agents Chemother, 2007)
≈ marks a conversion by molar mass, not a printed value.

Tests used:
Staphylococcus aureus [1] = assay: AUC/MBC ratio of Staphylococcus aureus ATCC 25923 infected neutropenic mouse thigh infection model at 185 mg/kg, ip administered every 72 hrs by 1-log killing experiment; assay type: functional; conditions: route intraperitoneal
Staphylococcus aureus [2] = assay: Bactericidal activity against […] Staphylococcus aureus ATCC 29213 infected neutropenic Swiss ICR mouse thigh infection model assessed as drug level causing 2-log reduction of bacterial count at 15 mg/kg, ip dosed every 36 hrs; assay type: functional; conditions: route intraperitoneal
[3] = Cmax in bacterial pathogen-infected neutropenic Swiss ICR mouse thigh infection model at 2.5 mg/kg, ip; assay type: ADME, organism-based; set-up: dose 2.5 mg/kg, route intraperitoneal; conditions: in vivo
Outline: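 Single-dose serum PK in thigh-infected neutropenic mice; intraperitoneal dalbavancin (0.2 ml/dose) at 2.5–80 mg/kg. Blood from groups of three mice at 0.5–96 h by retroorbital aspiration; plasma level by Bacillus subtilis microbiologic assay (detection limit 0.10 mg/liter). Noncompartmental analysis; AUC by trapezoidal rule from mean concentrations, extrapolated to infinity.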

Staphylococcus aureus [4] = assay: AUC/MBC ratio of Staphylococcus aureus 307109 infected neutropenic mouse thigh infection model at 34 mg/kg, ip administered every 72 hrs by 1-log killing experiment; assay type: functional; conditions: route intraperitoneal
Staphylococcus aureus [5] = assay: AUC/MIC ratio of methicillin-resistant Staphylococcus aureus infected neutropenic mouse thigh infection model at 45.3 mg/kg, ip administered every 24 hrs by 1-log killing experiment; assay type: functional; conditions: route intraperitoneal
Streptococcus pneumoniae [6] = assay: AUC/MIC ratio of Streptococcus pneumoniae 1199 infected neutropenic mouse thigh infection model at 0.40 mg/kg, ip administered every 24 hrs by static effect experiment; assay type: functional; conditions: dose 0.4 mg/kg; route intraperitoneal
Staphylococcus aureus [7] = assay: AUC/MBC ratio of Staphylococcus aureus 307109 infected neutropenic mouse thigh infection model at 31 mg/kg, ip administered every 72 hrs by static effect experiment; assay type: functional; conditions: route intraperitoneal
[8] = Cmax in bacterial pathogen-infected neutropenic Swiss ICR mouse thigh infection model at 10 mg/kg, ip; assay type: ADME, organism-based; set-up: dose 10 mg/kg, route intraperitoneal; conditions: in vivo
Outline: (§1)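 Thigh-infected neutropenic mice received single intraperitoneal doses (2.5, 5, 10, 20, 40, 80 mg/kg; 0.2 ml/dose). Blood was drawn by retroorbital aspiration from groups of three mice at 0.5, 1, 2, 4, 6, 24, 48, 72 and 96 h. Plasma levels were measured by microbiologic assay with Bacillus subtilis (detection limit 0.10 mg/liter). Noncompartmental analysis was used: half-life by linear least-squares regression, AUC by trapezoidal rule.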

Streptococcus pneumoniae [9] = assay: Bactericidal activity in Streptococcus pneumoniae ATCC 10813 infected neutropenic mouse thigh infection model assessed as drug level causing 1-log reduction of bacterial count at 4.13 mg/kg/6days; assay type: functional
Staphylococcus aureus [10] = assay: AUC/MBC ratio of Staphylococcus aureus ATCC 25923 infected neutropenic mouse thigh infection model at 214 mg/kg, ip administered every 72 hrs by 2-log killing experiment; assay type: functional; conditions: route intraperitoneal
Staphylococcus aureus [11] = assay: AUC/MBC ratio of Staphylococcus aureus 307109 infected neutropenic mouse thigh infection model at 37 mg/kg, ip administered every 72 hrs by 2-log killing experiment; assay type: functional; conditions: route intraperitoneal
[12] = Cmax in bacterial pathogen-infected neutropenic Swiss ICR mouse thigh infection model at 20 mg/kg, ip; assay type: ADME, organism-based; set-up: dose 20 mg/kg, route intraperitoneal; conditions: in vivo; outline: as §1
Staphylococcus aureus [13] = assay: AUC/MIC ratio of Staphylococcus aureus Smith infected neutropenic mouse thigh infection model at 33.5 mg/kg, ip administered every 24 hrs by static effect experiment; assay type: functional; conditions: route intraperitoneal
Staphylococcus aureus [14] = assay: Antibacterial activity against Staphylococcus aureus ATCC 25923 by microdilution method; assay type: functional
Outline: (§2)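 MIC and MBC were determined by CLSI broth microdilution, in duplicate on at least two occasions. Staphylococci were grown in Mueller-Hinton broth and agar; pneumococci were plated on sheep blood agar.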

Staphylococcus aureus [15] = assay: AUC/MIC ratio of Staphylococcus aureus ATCC 25923 infected neutropenic mouse thigh infection model at 214 mg/kg, ip administered every 72 hrs by 2-log killing experiment; assay type: functional; conditions: route intraperitoneal
Staphylococcus aureus [16] = assay: Antibacterial activity against Staphylococcus aureus 307109 by microdilution method; assay type: functional; outline: as §2
Staphylococcus aureus [17] = assay: AUC/MBC ratio of methicillin-resistant Staphylococcus aureus infected neutropenic mouse thigh infection model at 37.7 mg/kg, ip administered every 24 hrs by static effect experiment; assay type: functional; conditions: route intraperitoneal
Staphylococcus aureus [18] = assay: Antibacterial activity against methicillin-resistant Staphylococcus aureus in presence of 95% mouse serum; assay type: functional
Outline: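 MIC determined in broth, heat-treated (100°C, 30 min) 95% mouse serum, and 95% mouse serum ultrafiltrate, using arithmetic dilutions of 0.02 mg/liter per tube. Protein binding estimated as (MIC in 95% serum − MIC in ultrafiltrate)/MIC in 95% serum.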

Staphylococcus aureus [19] = assay: AUC/MBC ratio of Staphylococcus aureus 31005 infected neutropenic mouse thigh infection model at 127 mg/kg, ip administered every 72 hrs by 2-log killing experiment; assay type: functional; conditions: route intraperitoneal
Streptococcus pneumoniae [20] = assay: AUC/MIC ratio of Streptococcus pneumoniae ATCC 10813 infected neutropenic mouse thigh infection model at 0.77 mg/kg, ip administered every 72 hrs by 1-log killing experiment; assay type: functional; conditions: route intraperitoneal
Streptococcus pneumoniae [21] = assay: Bactericidal activity against penicillin-susceptible Streptococcus pneumoniae ATCC 10813 infected neutropenic Swiss ICR mouse thigh infection model assessed as drug level causing 1-log reduction of bacterial count at 2.3 mg/kg, ip dosed every 12 hrs; assay type: functional; conditions: route intraperitoneal
Outline: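 Neutropenic mice (cyclophosphamide ip 150 mg/kg day −4, 100 mg/kg day −1, then every 48 h) received 0.1 ml log-phase inoculum per thigh under halothane. Intraperitoneal dalbavancin started 2 h later and was given for 6 days at q12h, q24h, q36h or q72h, two mice per regimen. Thigh CFU were counted at 144 h. Endpoint doses relative to start-of-therapy counts came from Hill-model nonlinear regression and are expressed per 24 h.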

Serum = assay: Protein binding in Staphylococcus aureus infected neutropenic mouse serum; assay type: ADME, organism-based; conditions: in vivo
Outline: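 MICs for S. aureus ATCC 25923 and an MRSA strain were compared in broth, heat-treated (100°C, 30 min) 95% mouse serum and 95% serum ultrafiltrate, using arithmetic dilutions of 0.02 mg/liter per tube. Bound fraction = (MIC in serum − MIC in ultrafiltrate)/MIC in serum.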

Staphylococcus aureus [22] = assay: AUC/MBC ratio of methicillin-resistant Staphylococcus aureus infected neutropenic mouse thigh infection model at 43 mg/kg, ip administered every 72 hrs by static effect experiment; assay type: functional; conditions: route intraperitoneal
Staphylococcus aureus [23] = assay: AUC/MIC ratio of Staphylococcus aureus Smith infected neutropenic mouse thigh infection model at 59 mg/kg, ip administered every 72 hrs by static effect experiment; assay type: functional; conditions: route intraperitoneal
Mus musculus = assay: AUC in bacterial pathogen-infected neutropenic Swiss ICR mouse thigh infection model at 10 mg/kg, ip; assay type: ADME, organism-based; set-up: dose 10 mg/kg, route intraperitoneal; conditions: in vivo; outline: as §1
[24] = AUC in bacterial pathogen-infected neutropenic Swiss ICR mouse thigh infection model at 20 mg/kg, ip; assay type: ADME, organism-based; set-up: dose 20 mg/kg, route intraperitoneal; conditions: in vivo; outline: as §1
Streptococcus pneumoniae [25] = assay: AUC/MIC ratio of Streptococcus pneumoniae 1325 infected neutropenic mouse thigh infection model at 1.6 mg/kg, ip administered every 24 hrs by 1-log killing experiment; assay type: functional; conditions: route intraperitoneal
Staphylococcus aureus [26] = assay: AUC/MIC ratio of Staphylococcus aureus 33591 infected neutropenic mouse thigh infection model at 74 mg/kg, ip administered every 72 hrs by static effect experiment; assay type: functional; conditions: route intraperitoneal
Staphylococcus aureus [27] = assay: AUC/MBC ratio of methicillin-resistant Staphylococcus aureus infected neutropenic mouse thigh infection model at 45.3 mg/kg, ip administered every 24 hrs by 1-log killing experiment; assay type: functional; conditions: route intraperitoneal

## CN[C@H]1C(=O)N[C@@H]2Cc3ccc(cc3)Oc3cc4cc(c3O[C@@H]3O[C@H](C(=O)O)[C@@H](O)[C@H](O)[C@H]3NC(=O)CCCCCCCCC(C)C)Oc3ccc(cc3Cl)[C@@H](O)[C@@H]3NC(=O)[C@H](NC(=O)[C@@H]4NC(=O)[C@@H](NC2=O)c2cc(cc(O)c2Cl)Oc2cc1ccc2O)c1ccc(O)c(c1)-c1c(O[C@H]2O[C@H](CO)[C@@H](O)[C@H](O)[C@@H]2O)cc(O)cc1[C@@H](C(=O)NCCCN(C)C)NC3=O [DALBAVANCIN]
Staphylococcus aureus [1]
  Ratio: 76.1
Staphylococcus aureus [2]
  Activity: 122
[3]
  Cmax: 7400 ng/mL
Staphylococcus aureus [4]
  Ratio: 12.9
Staphylococcus aureus [5]
  RatioAUC/MIC: 452
Streptococcus pneumoniae [6]
  RatioAUC/MIC: 16
Staphylococcus aureus [7]
  Ratio: 11.3
[8]
  Cmax: 34800 ng/mL
Streptococcus pneumoniae [9]
  Activity: 4.38
Staphylococcus aureus [10]
  Ratio: 88.1
Staphylococcus aureus [11]
  Ratio: 14.6
[12]
  Cmax: 190000 ng/mL
Staphylococcus aureus [13]
  RatioAUC/MIC: 156
Staphylococcus aureus [14]
  MBC: 0.5 µg/mL (≈ 0.275 µM)
  MIC: 0.12 µg/mL (≈ 0.0661 µM)
Staphylococcus aureus [15]
  RatioAUC/MIC: 367
Staphylococcus aureus [16]
  MBC: 0.12 µg/mL (≈ 0.0661 µM)
  MIC: 0.06 µg/mL (≈ 0.033 µM)
Staphylococcus aureus [17]
  Ratio: 93
Staphylococcus aureus [18]
  MIC: 32 µg/mL
Staphylococcus aureus [19]
  Ratio: 217
Streptococcus pneumoniae [20]
  RatioAUC/MIC: 1.6
Streptococcus pneumoniae [21]
  Activity: 2.8
Serum
  Activity: 98.4%
Staphylococcus aureus [22]
  Ratio: 35.3
Staphylococcus aureus [23]
  RatioAUC/MIC: 96
Mus musculus
  AUC: 579 µg·h/mL
[24]
  AUC: 2260 µg·h/mL
Streptococcus pneumoniae [25]
  RatioAUC/MIC: 31.8
Staphylococcus aureus [26]
  RatioAUC/MIC: 123
Staphylococcus aureus [27]
  Ratio: 109
